From ChEMBL document CHEMBL4138042, “A Scaffold Merging Approach to Hsp90 C-terminal Inhibition: Synthesis and Evaluation of a Chimeric Library” (Medchemcomm, 2017) come the findings set out here.

Data set [1] deals with T1, Heat shock protein HSP90 (Homo sapiens) (UniProt P07900+P08238). Briefly: Inhibition of HSP90 in human MCF7 cells assessed as reduction in HER2 protein level incubated for 24 hrs by Western blotting method. The class given is cell-based. Put shortly: (§1)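 Treated MCF-7 cells were analysed by western blot for the Hsp90 clients HER2, CDK4, ER-α and cyclin D1. Actin served as the Hsp90-independent control protein.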
(In western blotting, separated proteins are transferred to a membrane and probed.)

Data set [2] concerns the target T1, Heat shock protein HSP90 (Homo sapiens). Briefly: Inhibition of HSP90 in human PC3-MM2 cells expressing luciferase assessed as reduction in heat-denatured lucifearse refolding incubated for 1 hr by luciferase rematuration assay. It is filed as cell-based. The gist of the method:
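PC3-MM2 cells expressing firefly luciferase were heated to denature luciferase, then incubated with DMSO or test compound. Luciferase activity was then measured to gauge refolding. Read-out is RLU relative to DMSO, given as mean ± SD of at least two separate experiments run in triplicate.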

Data set [3] relates to SK-BR-3. Briefly: Antiproliferative activity in human SKBR3 cells incubated for 72 hrs by MTS/PMS cell proliferation assay. It is filed as functional, cell-based. Conditions: SK-BR-3, 72 h. Put shortly:
(§2)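 Values are mean ± SD of at least three separate experiments, each run in triplicate.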

Data set [4] relates to MCF7. Briefly: Antiproliferative activity in human MCF7 cells incubated for 72 hrs by MTS/PMS cell proliferation assay. It is filed as functional, cell-based. As to conditions: MCF7, 72 h. The gist of the method: as §2
The target in data set [5] is T1, Heat shock protein HSP90 (Homo sapiens). Briefly: Inhibition of HSP90 in human MCF7 cells assessed as reduction in ERalpha protein level incubated for 24 hrs by Western blotting method. It is filed as cell-based. Put shortly: as §1
The test system of data set [6] is MCF7. Briefly: Effect on actin protein expression in human MCF7 cells at 0.5 and 10 fold antiproliferative IC50 incubated for 24 hrs by Western blotting method. It is filed as cell-based. As to conditions: mcf7, 24 h. The gist of the method:
as §1

The subject of data set [7] is MCF7. Put plainly: Induction of heat shock response in human MCF7 cells assessed as effect on Hsp70 protein levels at 0.5 and 10 fold antiproliferative IC50 incubated for 24 hrs by Western blotting method. It is filed as cell-based. Conditions: mcf7, 24 h.
For data set [8], the target named is T1, Heat shock protein HSP90 (Homo sapiens). Briefly: Inhibition of HSP90 in human MCF7 cells assessed as reduction in cyclin D1 protein level incubated for 24 hrs by Western blotting method. The class given is cell-based. Put shortly: as §1
For data set [9], the system named is MCF7. Briefly: Induction of heat shock response in human MCF7 cells assessed as effect on Hsp90 protein levels at antiproliferative 0.5 and 10 fold IC50 incubated for 24 hrs by Western blotting method. The class given is cell-based. Conditions: mcf7, 24 h.
Data set [10] concerns the target T1, Heat shock protein HSP90 (Homo sapiens). Briefly: Inhibition of HSP90 in human MCF7 cells assessed as reduction in CDK4 protein level incubated for 24 hrs by Western blotting method. The class given is cell-based. Put shortly:
as §1

Data set [11] can be described thus: Inhibition of full length chicken Hsp90beta (1 to 728 amino acids). More on the design: species or system Gallus gallus.

SMILES strings stand for the structures. pEC50: −log10 of the molar value. Calls of active or inactive are those of the source. The calls are words filed in the database; no cut-off is given here.

As usually defined, the pEC50 is the EC50 on a negative log10 scale, so that one unit is a factor of ten. A higher pEC50 goes with a low EC50. As to `CN1CCC(Oc2ccc(-c3cccc(NC(=O)c4cn(Cc5ccccc5)nn4)c3)c(-c3cccc(C(F)(F)F)c3)c2)CC1`, the inhibition result in data set [1], in data set [5], in data set [8] and in data set [10] was “Dose-dependent effect” each time. Moreover, in data set [2], the inhibition result is “Active”. Also, the negative-log EC50 (pEC50) in data set [3] was 5.66; in [4] it was 5.77. The Activity entry in [6], in data set [7] and in [9] was “Non-Toxic” in each case.
Regarding `CN1CCC(Oc2ccc(-c3cccc(NC(=O)c4ccc(Br)cc4)c3)c(-c3cccc(F)c3)c2)CC1`, in data set [2], the inhibition result is “Active”. Besides, the pEC50 is 5.23 in data set [3] and 5.25 in data set [4].
For the compound `CN1CCC(Oc2ccc(-c3cccc(NC(=O)c4ccc(Br)cc4)c3)c(-c3cccc(C(F)(F)F)c3)c2)CC1`, the inhibition result in data set [1], in [5], in data set [8] and in [10] was “Dose-dependent effect” in each case. For the same compound, in data set [2], the inhibition result is “Active”. The figures for the pEC50 in data set [3] and in data set [4] were 5.52 and 5.41, respectively. Further, the Activity entry in data set [6], in data set [7] and in [9] was “Non-Toxic” throughout.
On to `CC(=O)Oc1ccc(C(=O)Nc2ccc(-c3ccc(OC4CCN(C)CC4)cc3-c3cccc(C(F)(F)F)c3)cc2)cc1CC=C(C)C`, for which the pEC50 was 5.64 in data set [3] and 5.59 in data set [4].
Taken in the same sequence, the figures for `CC(=O)Oc1ccc(C(=O)Nc2cccc(-c3ccc(OC4CCN(C)CC4)cc3-c3cccc(C(F)(F)F)c3)c2)cc1CC=C(C)C` were 5.54 and 5.52.
Regarding `CN1CCC(Oc2ccc(-c3cccc(NC(=O)c4cn(Cc5ccc(C(C)(C)C)cc5)nn4)c3)c(-c3cccc(C(F)(F)F)c3)c2)CC1`, the inhibition entry in data set [2] is “inactive”. Further, the negative logarithm of the EC50 (pEC50) in data set [3] and in [4] was 5.52 in each case.
On to `COc1cccc(-c2cc(C(=O)Nc3ccc(-c4ccc(OC5CCN(C)CC5)cc4-c4cccc(F)c4)cc3)ccc2OC)c1`, for which the negative logarithm of the EC50 (pEC50) in data set [3] was 5.38; in data set [4], 5.68.
Taken in the same sequence, the figures for `CN1CCC(Oc2ccc(-c3cccc(NC(=O)c4ccc(C(C)(C)C)cc4)c3)c(-c3cccc(C(F)(F)F)c3)c2)CC1` were 5.74 and 5.55.
The like results for `CN1CCC(Oc2ccc(-c3ccc(NC(=O)c4ccc(C(C)(C)C)cc4)cc3)c(-c3cccc(C(F)(F)F)c3)c2)CC1` were, in that order, 5.62 and 5.52.
Taken in the same sequence, the figures for `CC(=O)Oc1ccc(C(=O)Nc2ccc(-c3ccc(OC4CCN(C)CC4)cc3-c3cccc(F)c3)cc2)cc1CC=C(C)C` were 5.49 and 5.48.
For `CC(=O)Oc1ccc(C(=O)Nc2cccc(-c3ccc(OC4CCN(C)CC4)cc3-c3cccc(F)c3)c2)cc1CC=C(C)C`, the pEC50 in [3] is 5.48; in data set [4], 5.36.
For `CN1CCC(Oc2ccc(-c3cccc(NC(=O)c4cn(Cc5ccc([N+](=O)[O-])cc5)nn4)c3)c(-c3cccc(C(F)(F)F)c3)c2)CC1`, in [2], the inhibition result was “Active”. In addition, the results for the negative logarithm of the EC50 (pEC50) in [3] and in data set [4] were 5.72 and 5.70, respectively.
In the case of `COc1cccc(-c2cc(C(=O)Nc3ccc(-c4ccc(OC5CCN(C)CC5)cc4-c4cccc(C(F)(F)F)c4)cc3)ccc2OC)c1`, the pEC50 in data set [3] was 5.74; in data set [4], 5.66.
On to `CN1CCC(Oc2ccc(-c3ccc(NC(=O)c4ccc(C(C)(C)C)cc4)cc3)c(-c3cccc(F)c3)c2)CC1`, for which the pEC50 in data set [3] and in [4] was 5.38 each time.
Consider `COc1cccc(-c2cc(C(=O)NCCc3ccc(OC4CCN(C)CC4)cc3-c3cccc(C(F)(F)F)c3)ccc2OC)c1`, for which the pEC50 in data set [3] was 5.46; in [4] it was 5.57.
As for `CN1CCC(Oc2ccc(-c3ccc(NC(=O)c4cn(Cc5ccc(C(C)(C)C)cc5)nn4)cc3)c(-c3cccc(C(F)(F)F)c3)c2)CC1`, in data set [2], the inhibition result is “inactive”. Moreover, the pEC50 in data set [3] was 5.36; in data set [4] it was 5.30.
Turning to `COc1cccc(-c2cc(C(=O)Nc3cccc(-c4ccc(OC5CCN(C)CC5)cc4-c4cccc(F)c4)c3)ccc2OC)c1`, the figures for the pEC50 in [3] and in data set [4] were 5.39 and 5.38, respectively.
As for `CN1CCC(Oc2ccc(-c3cccc(NC(=O)c4ccc(C(C)(C)C)cc4)c3)c(-c3cccc(F)c3)c2)CC1`, the pEC50 in [3] was 5.21; in [4] it was 5.28.
Taken in the same sequence, the figures for `COc1cccc(-c2cc(C(=O)Nc3cccc(-c4ccc(OC5CCN(C)CC5)cc4)c3)ccc2OC)c1` were 5.82 and 5.80.
`CN1CCC(Oc2ccc(-c3ccc(NC(=O)c4cn(Cc5ccccc5)nn4)cc3)c(-c3cccc(C(F)(F)F)c3)c2)CC1`: in [2], the inhibition result was “Active”. For the same compound, the values for the pEC50 in [3] and in data set [4] were 5.66 and 5.54, respectively.
On to `CN1CCC(Oc2ccc(-c3ccc(NC(=O)c4ccc(Br)cc4)cc3)c(-c3cccc(F)c3)c2)CC1`, for which, in [2], the inhibition result is “Active”. For the same compound, the negative-log EC50 (pEC50) was 5.28 in data set [3] and 5.29 in [4].
Regarding `COc1cccc(-c2cc(C(=O)Nc3cccc(-c4ccc(OC5CCN(C)CC5)cc4-c4cccc(C(F)(F)F)c4)c3)ccc2OC)c1`, the negative-log EC50 (pEC50) in data set [3] was 5.72; in [4], 5.64.
As for `CN1CCC(Oc2ccc(-c3ccc(NC(=O)c4cn(Cc5ccc([N+](=O)[O-])cc5)nn4)cc3)c(-c3cccc(C(F)(F)F)c3)c2)CC1`, the inhibition entry in data set [2] was “Active”. The results for the pEC50 in [3] and in data set [4] were 6.10 and 6.00, respectively.
For the compound `CN1CCC(Oc2ccc(-c3ccc(NC(=O)c4ccc(Br)cc4)cc3)c(-c3cccc(C(F)(F)F)c3)c2)CC1`, the inhibition result in [1], in data set [5], in data set [8] and in data set [10] was “Dose-dependent effect” in each case. The inhibition result in data set [2] is “Active”. The pEC50 in data set [3] was 5.46; in data set [4], 5.47. The Activity entry in data set [6], in data set [7] and in [9] was “Non-Toxic” each time.
In the case of `COc1ccc(Cn2cc(C(=O)Nc3ccc(-c4ccc(OC5CCN(C)CC5)cc4-c4cccc(C(F)(F)F)c4)cc3)nn2)cc1`, the inhibition entry in [2] is “Active”. Moreover, the pEC50 in data set [3] was 6.30; in data set [4] it was 6.05.
In data set [11], `CO[C@@H]1[C@@H](OC(N)=O)[C@@H](O)[C@H](Oc2ccc3c(O)c(NC(=O)c4ccc(O)c(CC=C(C)C)c4)c(=O)oc3c2C)OC1(C)C` [NOVOBIOCIN] had a pEC50 of 3.15.
On to `COc1ccc(Cn2cc(C(=O)Nc3cccc(-c4ccc(OC5CCN(C)CC5)cc4-c4cccc(C(F)(F)F)c4)c3)nn2)cc1`, for which the inhibition entry in [2] is “Active”. Also, the pEC50 in [3] and in data set [4] was 5.40 each time.
